Data on 3 compounds can be found in ChEMBL document CHEMBL1146236, “Antineoplastic agents. 560. Isolation and structure of kitastatin 1 from an Alaskan Kitasatospora sp” (2007).

Converted amounts (≈) assume the structure as drawn. Some results are limits rather than exact numbers.

In one experiment the test system is MCF7. As to the kind of experiment: Growth inhibition of human MCF7 cells after 48 hrs by sulforhodamine B assay. The class given is functional. The settings on record: MCF7, 48 h. Summed up: (§1)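 Cells in 5% fetal bovine serum/RPMI1640 were seeded and preincubated 24 h, then exposed to serial compound dilutions for 48 h. Plates were TCA-fixed, stained with sulforhodamine B and read by microplate reader. ED50 (concentration giving 50% reduction in net protein increase) was calculated from optical density data.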
For orientation: In SRB staining, fixed cells bind dye roughly in proportion to their protein.

In another experiment the test system is SF-268. The experiment is described as follows: Growth inhibition of human SF268 cells after 48 hrs by sulforhodamine B assay. The class given is functional. Conditions: SF-268, 48 h. In outline: as §1
The next experiment relates to DU-145. The experiment is described as follows: Growth inhibition of human DU145 cells after 48 hrs by sulforhodamine B assay. The class given is functional. The settings on record: DU-145, 48 h. In outline: as §1
The next experiment relates to P388. The experiment is described as follows: Growth inhibition of mouse P388 cells after 48 hrs by Coulter particle counting. Conditions: P388, 48 h, read-out: ED50 (the source's name).
The next experiment relates to KM-20L2. As to the kind of experiment: Growth inhibition of human KM20L2 cells after 48 hrs by sulforhodamine B assay. The class given is functional. The settings on record: KM-20L2, 48 h. Summed up: as §1
The test system of the next experiment is BXPC-3. As to the kind of experiment: Growth inhibition of human BXPC3 cells after 48 hrs by sulforhodamine B assay. The class given is functional. The settings on record: BXPC-3, 48 h. In outline:
as §1

The next experiment has as its system NCI-H460. The experiment is described as follows: Growth inhibition of human NCI-H460 cells after 48 hrs by sulforhodamine B assay. The class given is functional. The settings on record: NCI-H460, 48 h. In outline: as §1
In a further experiment the test system is Micrococcus luteus. As to the kind of experiment: Antibacterial activity against Micrococcus luteus Presque Isle 456. The class given is functional. In outline:
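Broth microdilution susceptibility test per NCCLS standards, strain Presque Isle 456. Compound reconstituted in sterile DMSO, diluted in the appropriate medium immediately before testing. MIC taken as the lowest concentration giving complete inhibition of visible growth (optically clear).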

Another experiment deals with Cryptococcus neoformans. The experiment is described as follows: Antifungal activity against Cryptococcus neoformans ATCC 90112. The class given is functional. In outline:
(§2)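 Broth microdilution susceptibility testing, following NCCLS reference methods (M7-A5 for bacteria, M27-A2 for yeasts). Compounds reconstituted in sterile DMSO and diluted in the appropriate medium just before testing. MIC was the lowest concentration giving complete inhibition of visible growth (optically clear).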

The subject of a further experiment is Enterococcus faecalis. The experiment is described as follows: Antibacterial activity against Enterococcus faecalis ATCC 29212. The class given is functional. Summed up: as §2

In the case of `CCC(C)[C@@H]1OC(=O)[C@H](C)OC(=O)[C@@H](NC(=O)c2cccc(NC=O)c2O)[C@@H](C)OC(=O)[C@H](C(C)C)OC(=O)C(C)(C)C(=O)[C@H](CC(C)C)NC1=O` (stereo not given in full), the GI50 (as a rule, the concentration that inhibits growth by half) in the experiment with MCF7 was 0.64 ng/mL (≈ 0.872 nM); in the experiment with SF-268, 16 ng/mL (≈ 21.8 nM); with DU-145, below 0.1 ng/mL; in the experiment with KM-20L2, 0.58 ng/mL (≈ 0.79 nM); with BXPC-3, 1200 ng/mL (≈ 1640 nM); in the experiment with NCI-H460, 0.63 ng/mL (≈ 0.859 nM). Further, in the experiment with P388, the EC50 turned out to be 33 ng/mL (≈ 45 nM). For the same compound, in the experiment with Micrococcus luteus, the MIC (commonly the lowest concentration found to suppress growth) was found to be 64000 ng/mL (≈ 87200 nM).
In the case of `CCC(C)[C@@H]1OC(=O)[C@H](C)OC(=O)[C@@H](NC(=O)c2cccc(N)c2O)[C@@H](C)OC(=O)[C@H](CC(C)C)OC(=O)C(C)(C)C(=O)[C@H](CC(C)C)NC1=O` (stereo not given in full) [KITASTATIN], the GI50 in the experiment on MCF7 was 4 ng/mL (≈ 5.56 nM); with SF-268 it was 3.5 ng/mL (≈ 4.86 nM); in the experiment with DU-145, 2.6 ng/mL (≈ 3.61 nM); in the experiment on KM-20L2, 2.4 ng/mL (≈ 3.33 nM); in the experiment with BXPC-3, 6.6 ng/mL (≈ 9.17 nM); with NCI-H460 it was below 1 ng/mL. For the same compound, the EC50 in the experiment on P388 was found to be 45 ng/mL (≈ 62.5 nM). In addition, the MIC in the experiment with Cryptococcus neoformans and with Enterococcus faecalis was 64000 ng/mL (≈ 88900 nM) throughout.
Regarding `CCC(C)[C@@H]1OC(=O)[C@H](C)OC(=O)[C@@H](NC(=O)c2cccc(NC=O)c2O)[C@@H](C)OC(=O)[C@H](CC(C)C)OC(=O)C(C)(C)C(=O)[C@H](CC(C)C)NC1=O` (stereo not given in full) [RESPIRANTIN], the GI50 stood at 0.6 ng/mL (≈ 0.802 nM) in the experiment on MCF7; 1.6 ng/mL (≈ 2.14 nM) in the experiment with SF-268; 0.18 ng/mL (≈ 0.241 nM) with DU-145; 0.6 ng/mL (≈ 0.802 nM) with KM-20L2; 470 ng/mL (≈ 628 nM) in the experiment with BXPC-3; 0.6 ng/mL (≈ 0.802 nM) with NCI-H460. In the experiment with P388, the EC50 worked out at 3.7 ng/mL (≈ 4.95 nM). Further, in the experiment on Cryptococcus neoformans, the MIC was determined as 2000 ng/mL (≈ 2670 nM).
